Source: PubChem BioAssay (several laboratories)
A selection: hits, their analogues and other compounds. The true share with any hit is near 1.2%.
Efflux pump inh – inhibitors of Candida efflux pumps in yeast, primary screen, S. cerevisiae, Nile Red, multiplex. 330,000 compounds, 0.44% hits. S. cerevisiae Candida pump triplex. inhibition, % at 10 µM. AID 485275, 2010;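 active means plate passing quality check with inhibition over a set limit, or well fluorescence over plate mean plus 4 SD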;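 further: Nile Red retained in pooled yeast measured as flow cytometry median fluorescence; 0% = buffer negative control and 100% = Enniatin B positive control; higher means more Nile Red kept so more efflux inhibition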
SR-BI uptake up – activators of SR-BI mediated DiI-HDL uptake, primary screen, ldlA[mSR-BI] CHO cells, DiI fluorescence; 3 h; 100 = double the neutral-control signal; activation, % at 12.5 µM; 320,000 compounds, 0.096% hits;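 active means mean replicate activation of at least 60% and every replicate at or above 60%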;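 further: 0% = median plate neutral-control signal and 100% = twice that signal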
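Material – SR-BI-overexpressing, LDLR-lacking CHO cells · Medium – BSA-supplemented, HEPES-buffered Ham's F12, pH 7.4 · Doses – single concentration · Times – compound with DiI-HDL co-incubation, 3 h at 37 °C · Measured by – bottom-read fluorescence, 550/595 nm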
CaV13 ICDI inh – Disruptors of the CACNA1D IQ motif to Ca2+-dependent inactivation inhibitor domain association, primary screening, Förster resonance energy transfer in intact living … | 340,000 compounds, 0.098% hits | inhibition, % at 12.3 µM | AID 743397 | HEK cells, CFP/YFP FRET ICDI-IQ, plate reader, 10 min; percent FRET-ratio fall versus neutral wells;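 active means mean replicate inhibition of at least 30% and at least 1% of replicates passing that level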;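 further: 0% = median of the neutral control wells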
SR-BI HDL uptake – inhibitors of SR-BI mediated HDL lipid uptake, primary screen, ldlA[mSR-BI] cells, fluorescence, single point; Scavenger receptor class B member 1 (Mus musculus), Q61009; ldlA[mSR-BI] CHO cells, DiI-HDL uptake fluorescence, 3 h; inhibition, % at 12.5 µM; 320,000 compounds, 0.96% hits;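 active means mean replicate inhibition of at least 70% and a set share of replicates each scoring 70 or more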;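 further: 0% = median of neutral control wells and 100% = median of positive control wells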
Target sequence (Q61009 whole entry, looked up): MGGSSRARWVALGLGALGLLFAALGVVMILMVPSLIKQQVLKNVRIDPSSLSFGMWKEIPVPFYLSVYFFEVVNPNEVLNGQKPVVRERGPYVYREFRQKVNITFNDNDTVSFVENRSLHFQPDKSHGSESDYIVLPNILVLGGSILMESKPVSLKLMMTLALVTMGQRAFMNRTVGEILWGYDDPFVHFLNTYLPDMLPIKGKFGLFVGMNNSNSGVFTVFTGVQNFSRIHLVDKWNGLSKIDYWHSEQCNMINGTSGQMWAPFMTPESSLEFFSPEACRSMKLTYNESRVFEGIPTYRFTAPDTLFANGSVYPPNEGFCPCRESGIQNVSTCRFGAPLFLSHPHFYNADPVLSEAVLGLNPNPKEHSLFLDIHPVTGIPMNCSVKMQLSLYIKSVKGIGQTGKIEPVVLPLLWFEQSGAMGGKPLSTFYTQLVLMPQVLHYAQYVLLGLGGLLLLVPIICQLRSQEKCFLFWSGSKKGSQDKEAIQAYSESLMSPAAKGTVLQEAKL
FN deposit inh – inhibitors of fibronectin matrix deposition, primary screen, AH1F cells, Alexa488-fibronectin fluorescence, plate reader. AID 743247, 2014. AH1F fibroblasts, overnight. inhibition, % at 12.6 µM. 350,000 compounds, 0.086% hits;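 active means mean inhibition across replicates of 30% or more, regardless of how many single replicates reach that level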;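 further: positive control wells lacked labelled fibronectin entirely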
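Material: AH1F fibroblasts assembling fluorescent fibronectin matrix; amount: 10000 AH1F cells/well; medium: DMEM, 2% serum; reagent: Alexa488-fibronectin, 24 nM final in well; dosing: single compound dose, delivered by pin transfer; incubation: 1 h adhesion, overnight exposure; detection: fluorescence after three HBSS washes, excitation 485 nm, emission 525 nm; measure: fibronectin deposition inhibition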
Cmpd fluor yeast – counter-screen for efflux pump inhibitors: compound fluorescence; shares compounds with Efflux pump inh; S. cerevisiae AD/pABC3, flow cytometry; AID 588517; 1,700 compounds, 4% hits; fluorescence ratio to DMSO, % at 10 µM;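 active means fluorescence ratio to DMSO above its plate's cutoff, the plate mean ratio plus 5 SD, cut at about 210% in these data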;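 further: unstained yeast with no Nile Red so the signal is compound autofluorescence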
Mdr1 pump inh – inhibitors of Candida albicans Mdr1 efflux, confirmation, flow cytometry, singleplex, Cherry Pick1 set; shares compounds with Efflux pump inh; AID 588518, 2011; 1,700 compounds, 1% hits; inhibition, % at 10 µM; S. cerevisiae AD/CaMDR1, Nile Red efflux; in the data active means inhibition above about 26%;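 further: 0% = DMSO vehicle and 100% = reference inhibitor; higher means more Nile Red retained so more efflux inhibition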
Cdr2 pump inh – inhibitors of Candida albicans Cdr2 efflux pump, confirmation, S. cerevisiae AD/CaCDR2, flow cytometry, cherry pick 1, singleplex | shares compounds with Efflux pump inh | Nile Red retention | Nile Red retention ratio vs DMSO, % at 10 µM | 1,700 compounds, 4% hits; in the data active means Nile Red retention ratio vs DMSO above about 190%;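 further: higher ratio means more blocking of Cdr2 efflux of the dye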
CaCdr1 efflux inh – inhibitors of Candida albicans Cdr1 efflux pump, confirmation, S. cerevisiae AD/CaCDR1, flow cytometry, cherry pick 1, singleplex | inhibition, % at 10 µM | shares compounds with Efflux pump inh | Nile Red efflux | 1,700 compounds, 1% hits;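 active means inhibition above the screen-wide mean plus twice its standard deviation, cut at about 32% in these data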
The depositor's hits bear a star; i = inactive; x = no result shown; + = active, no number.

SMILES	Efflux pump inh	SR-BI uptake up	CaV13 ICDI inh	SR-BI HDL uptake	FN deposit inh	Cmpd fluor yeast	Mdr1 pump inh	Cdr2 pump inh	CaCdr1 efflux inh
C[C@H]1CN(C)C(=O)c2cc(N)ccc2O[C@H]1CN(C)C(=O)OC(C)(C)C	x	x	x	x	-3	x	x	x	x
CN(C)CCNC(=O)c1ccc2c(c1)N(Cc1ccc(F)cc1)CCS2	0	-25	-2	25	4	x	x	x	x
C[C@H]1CCCCO[C@H](CN(C)Cc2ccc3c(c2)OCO3)[C@@H](C)CN([C@@H](C)CO)C(=O)c2cc(NC(=O)c3ccncc3)ccc2O1	x	x	x	x	-1	x	x	x	x
COc1ccccc1CN(Cc1cc2cc3c(cc2[nH]c1=O)OCCO3)Cc1nnnn1Cc1ccco1	1.4*	2	-20	-2	10	100	0	107	0
CCN1CCCC1CNS(=O)(=O)c1cc(Br)cc2c1N(C(=O)C1CC1)CC2 (configuration not stated)	20*	-5	-6	5	x	103	0	97	0
O=C(O)c1ccc(N2C(=O)/C(=C/c3ccc(-c4ccc([N+](=O)[O-])cc4)o3)C=C2c2ccccc2)cc1	4.7*	-4	x	4	x	734*	2	+	2
C[C@H](NC(=O)c1ccc(C(C)(C)C)cc1)C(=O)N1CCN(C/C=C/c2ccccc2)CC1	0.9*	-27	-7	27	-4	92	0	94	0
COc1ccc(NC(=O)CSc2nnc(Cc3cccs3)n2-c2ccc(C)cc2)cc1	0	-19	-5	19	x	97	0	97	0
O=c1[nH]c(C2CCN(S(=O)(=O)c3ccccc3C(F)(F)F)CC2)nc2c1nnn2Cc1cccc(F)c1	3.1*	x	-2	x	1	100	0	114	0
CC(C)CC[n+]1ccccc1/C=C/c1ccc(N(C)C)cc1	4.0*	36	-64	-36	-58	955*	4	102	2
COC(=O)c1ccc(NC(=O)CN2CCCC2)cc1	0	7	-4	-7	1	x	x	x	x
COc1ccc(-c2nc3ccccc3c(=O)n2CC(C)C)cc1	0	0	-4	0	10	x	x	x	x
COc1cc(OC)cc(-c2sc3ccc(OC)cc3c2C#CC(C)(C)O)c1	0	-42	-5	42	-12	x	x	x	x
O=C(COC(=O)c1cc([N+](=O)[O-])ccc1N1CCOCC1)c1ccccc1Cl	0	-68	x	68	x	x	x	x	x
COc1ccc(Nc2nnc(Cc3ccc(Cl)cc3)c(=O)[nH]2)c(OC)c1	0	25	-5	-25	-4	x	x	x	x
COc1cccc(-c2sc3ccc(OC)cc3c2-c2ccc(OCCN(C)C)cc2)c1	187*	2	19	-2	-4	108	1	228*	0
CCC1CCCCN1C(=O)c1cc2c(=O)n3cccc(C)c3nc2s1 (configuration not stated)	1.7*	x	x	x	x	107	0	95	0
Fc1cccc(CN2C[C@@H]3N[C@H](C2)C3c2ccc(/C=C/c3ccccc3)cc2)c1 (some centres not stated)	x	x	x	x	-5	x	x	x	x
COc1cccc(C(C(=O)NC(C)(C)C)N(C(=O)CCC(=O)Nc2cc(C)on2)C2CC2)c1OC (configuration not stated)	0	18	14	-18	-9	97	0	100	0
COCC#Cc1ccc2c(c1)O[C@@H](CN(C)S(=O)(=O)c1ccc(C)cc1)[C@@H](C)CN([C@H](C)CO)S2(=O)=O	x	x	x	x	2	x	x	x	x
O=[N+]([O-])c1ccc(Nc2ccccc2)nc1	30*	-5	1	5	-1	96	0	107	0
CCO[C@@H]1OC(C(=O)Nc2ccccc2)=C[C@H](c2ccc(Br)cc2)[C@H]1CCCO	0.8*	-28	-11	28	2	100	0	121	0
CCCCCc1cc(=O)oc2c(C(CCN3CCCC(C)C3)c3ccc(N(C)C)cc3)c(OC)cc(OC)c12 (configuration not stated)	1.0*	1	x	-1	x	100	0	151	0
O=C(Nc1ccc(Cl)cc1)N1CCN(c2ccccc2)CC1	0	-13	x	13	x	x	x	x	x
O=C1CCCCn2nncc2COC[C@H](Cc2ccccc2)N1	x	x	x	x	0	x	x	x	x
SMILES	Efflux pump inh	SR-BI uptake up	CaV13 ICDI inh	SR-BI HDL uptake	FN deposit inh	Cmpd fluor yeast	Mdr1 pump inh	Cdr2 pump inh	CaCdr1 efflux inh
C[C@H]1CN([C@@H](C)CO)C(=O)c2cccc(NC(=O)Nc3ccc(F)cc3)c2O[C@H]1CN(C)C(=O)Nc1ccc(C(F)(F)F)cc1	x	x	x	x	-8	x	x	x	x
Cc1cc(/C=N/NC(=O)COc2cccc3cccnc23)c(C)n1-c1ccc(O)cc1	0	9	-6	-9	x	x	x	x	x
CC(=O)N[C@H]1CC[C@@H](CCNC(=O)C2CC2)O[C@@H]1CO	x	x	x	x	-6	x	x	x	x
C[C@H](CO)N1C[C@H](C)[C@H](CN(C)C(=O)Nc2ccc(F)cc2)Oc2ccc(NC(=O)C3CCCCC3)cc2CC1=O	x	x	x	x	-13	x	x	x	x
CCN(CC)c1ccc2cc(-c3nc(-c4ccc(OC)cc4)cs3)c(=O)oc2c1	6.0*	x	-18	x	i	640*	1	732*	2
O=C(Cc1csc(-c2ccccc2)n1)NCc1ccc(F)cc1	0	9	-3	-9	-1	x	x	x	x
O=C(C1CCC1)N1CC2(C1)[C@H](c1ccccc1)[C@@H](CO)N2Cc1cncnc1	x	x	x	x	3	x	x	x	x
COCC(=O)Nc1ccc2c(c1)C(=O)N(C)C[C@@H](OC)[C@H](C)CN(C(=O)NC(C)C)[C@@H](C)CO2	x	x	x	x	1	x	x	x	x
